# Measured values from ChEMBL document CHEMBL3271988, “Nitrogen analogues of 1,4-benzoquinones. Activities against the ascitic sarcoma 180 of mice” (J Med Chem, 1978).
# Calls of active or inactive are those of the source. No cut-off for these calls is given here.
# Columns and labels:
# Sarcoma-180 [1] = assay: Antitumor activity against mouse Sarcoma 180 cells allografted in Swiss mouse at 10 mg/kg, ip three doses were given at 24 hrs interval starting 24 hrs after allograft injection relative to control; assay type: functional; settings: route intraperitoneal
# Summary of the method: (§1)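 Swiss mice received 10^6 ascitic sarcoma 180 cells ip, then three ip doses 24 h apart starting at 24 h. Controls got isotonic salt solution on the same schedule. T/C% is mean survival time of treated over controls (6 mice per group).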
# Sarcoma-180 [2] = assay: Antitumor activity against mouse Sarcoma 180 cells allografted in Swiss mouse assessed as weight gain at 10 mg/kg, ip three doses were given at 24 hrs interval starting 24 hrs after allograft injection measured after 3 days relative to control; assay type: functional; settings: route intraperitoneal
# Summary of the method: (§2)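 Ascitic sarcoma 180 model in Swiss mice: 10^6 cells ip, then three ip doses at 24-h intervals beginning 24 h later. Mice were weighed 1 day after cell injection and again 3 days later (24 h after the third dose). Percent weight gain of treated mice was compared with saline-treated controls on the same schedule.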
# [3] = Redox potential of the compound in alcohol-water solution; settings: buffer
# Sarcoma-180 [4] = assay: Antitumor activity against mouse Sarcoma 180 cells allografted in Swiss mouse assessed as survival time at 10 mg/kg, ip three doses were given at 24 hrs interval starting 24 hrs after allograft injection relative to control; assay type: functional; settings: route intraperitoneal
# Summary of the method: (§3)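 Swiss mice inoculated ip with 10^6 ascitic sarcoma 180 cells. Compound given ip daily ×3 at 24-h intervals, starting 24 h after inoculation. Controls received isotonic saline on the same schedule; 6 mice per group. Mice alive at 60 days counted as 60 days in mean survival (±SD).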
# Sarcoma-180 [5] = assay: Antitumor activity against mouse Sarcoma 180 cells allografted in Swiss mouse assessed as survival at 10 mg/kg, ip three doses were given at 24 hrs interval starting 24 hrs after allograft injection measured after 5 days; assay type: functional, organism-based; design: dose 10 mg/kg
# Summary of the method: (§4)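 Swiss mice were injected ip with 10^6 ascitic sarcoma 180 cells. Three daily ip doses followed, the first 24 h after cell injection. The read-out was the number of mice surviving at 5 days, out of 6 treated.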
# Sarcoma-180 [6] = assay: Antitumor activity against mouse Sarcoma 180 cells allografted in Swiss mouse assessed as cure at 10 mg/kg, ip three doses were given at 24 hrs interval starting 24 hrs after allograft injection measured after 60 days; assay type: functional, organism-based; design: dose 10 mg/kg
# Summary of the method: (§5)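 Swiss mice given 10^6 ascitic sarcoma 180 cells ip. Starting 24 h later, three ip doses were given 24 h apart. Controls got isotonic salt solution on the same schedule. A cure was a mouse alive with no evidence of cancer cells 60 days after cell injection, reported per 6 mice.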
# [7] = Acute toxicity in single ip dosed Swiss mouse assessed as death up to 5 days; assay type: organism-based; settings: in vivo
# Summary of the method: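 Male Swiss mice given one ip dose. LD50 taken as the single dose killing 50% of animals within 5 days.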
# Sarcoma-180 [8] = assay: Antitumor activity against mouse Sarcoma 180 cells allografted in Swiss mouse assessed as survival time at 150 mg/kg, ip three doses were given at 24 hrs interval starting 24 hrs after allograft injection relative to control; assay type: functional; settings: route intraperitoneal; summary of the method: as §3
# Sarcoma-180 [9] = assay: Antitumor activity against mouse Sarcoma 180 cells allografted in Swiss mouse assessed as weight gain at 150 mg/kg, ip three doses were given at 24 hrs interval starting 24 hrs after allograft injection measured after 3 days relative to control; assay type: functional; settings: route intraperitoneal; summary of the method: as §2
# Sarcoma-180 [10] = assay: Antitumor activity against mouse Sarcoma 180 cells allografted in Swiss mouse assessed as cure at 150 mg/kg, ip three doses were given at 24 hrs interval starting 24 hrs after allograft injection measured after 60 days; assay type: functional, organism-based; design: dose 150 mg/kg; summary of the method: as §5
# Sarcoma-180 [11] = assay: Antitumor activity against mouse Sarcoma 180 cells allografted in Swiss mouse at 150 mg/kg, ip three doses were given at 24 hrs interval starting 24 hrs after allograft injection relative to control; assay type: functional; settings: route intraperitoneal; summary of the method: as §1
# Sarcoma-180 [12] = assay: Antitumor activity against mouse Sarcoma 180 cells allografted in Swiss mouse assessed as survival at 150 mg/kg, ip three doses were given at 24 hrs interval starting 24 hrs after allograft injection measured after 5 days; assay type: functional, organism-based; design: dose 150 mg/kg; summary of the method: as §4
# Sarcoma-180 [13] = assay: Antitumor activity against mouse Sarcoma 180 cells allografted in Swiss mouse assessed as weight gain at 70 mg/kg, ip three doses were given at 24 hrs interval starting 24 hrs after allograft injection measured after 3 days relative to control; assay type: functional; settings: route intraperitoneal; summary of the method: as §2
# Sarcoma-180 [14] = assay: Antitumor activity against mouse Sarcoma 180 cells allografted in Swiss mouse assessed as survival time at 70 mg/kg, ip three doses were given at 24 hrs interval starting 24 hrs after allograft injection relative to control; assay type: functional; settings: route intraperitoneal; summary of the method: as §3
# Sarcoma-180 [15] = assay: Antitumor activity against mouse Sarcoma 180 cells allografted in Swiss mouse assessed as cure at 70 mg/kg, ip three doses were given at 24 hrs interval starting 24 hrs after allograft injection measured after 60 days; assay type: functional, organism-based; design: dose 70 mg/kg; summary of the method: as §5
# Sarcoma-180 [16] = assay: Antitumor activity against mouse Sarcoma 180 cells allografted in Swiss mouse assessed as survival at 70 mg/kg, ip three doses were given at 24 hrs interval starting 24 hrs after allograft injection measured after 5 days; assay type: functional, organism-based; design: dose 70 mg/kg; summary of the method: as §4
# [17] = Half life of the compound in water at pH 7 at 25 degC by spectrophotometry; assay type: physicochemical
# Summary of the method: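 Compound dissolved in absolute ethanol, then diluted into 0.01 M Tris buffer brought to pH 7 with HCl, 25 °C. Absorbance at λmax followed over hours or days; log absorbance vs time fitted by least squares, rate constant and half-time taken from the slope.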
# Sarcoma-180 [18] = assay: Antitumor activity against mouse Sarcoma 180 cells allografted in Swiss mouse at 70 mg/kg, ip three doses were given at 24 hrs interval starting 24 hrs after allograft injection relative to control; assay type: functional; settings: route intraperitoneal
# Summary of the method: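 Swiss mice given 10^6 ascitic sarcoma 180 cells ip; three ip doses at 24-h intervals starting 24 h later; controls received isotonic salt solution on the same schedule. […] Cures = alive without cancer cells at 60 days.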
# Sarcoma-180 [19] = assay: Antitumor activity against mouse Sarcoma 180 cells allografted in Swiss mouse at 60 mg/kg, ip three doses were given at 24 hrs interval starting 24 hrs after allograft injection relative to control; assay type: functional; settings: route intraperitoneal; summary of the method: as §1
# Sarcoma-180 [20] = assay: Antitumor activity against mouse Sarcoma 180 cells allografted in Swiss mouse assessed as survival time at 60 mg/kg, ip three doses were given at 24 hrs interval starting 24 hrs after allograft injection relative to control; assay type: functional; settings: route intraperitoneal; summary of the method: as §3
# Sarcoma-180 [21] = assay: Antitumor activity against mouse Sarcoma 180 cells allografted in Swiss mouse assessed as survival at 60 mg/kg, ip three doses were given at 24 hrs interval starting 24 hrs after allograft injection measured after 5 days; assay type: functional, organism-based; design: dose 60 mg/kg; summary of the method: as §4
# Sarcoma-180 [22] = assay: Antitumor activity against mouse Sarcoma 180 cells allografted in Swiss mouse assessed as weight gain at 60 mg/kg, ip three doses were given at 24 hrs interval starting 24 hrs after allograft injection measured after 3 days relative to control; assay type: functional; settings: route intraperitoneal; summary of the method: as §2
# Sarcoma-180 [23] = assay: Antitumor activity against mouse Sarcoma 180 cells allografted in Swiss mouse assessed as cure at 60 mg/kg, ip three doses were given at 24 hrs interval starting 24 hrs after allograft injection measured after 60 days; assay type: functional, organism-based; design: dose 60 mg/kg; summary of the method: as §5
# Sarcoma-180 [24] = assay: Antitumor activity against mouse Sarcoma 180 cells allografted in Swiss mouse assessed as cure at 6 mg/kg, ip three doses were given at 24 hrs interval starting 24 hrs after allograft injection measured after 60 days; assay type: functional, organism-based; design: dose 6 mg/kg; summary of the method: as §5
# Sarcoma-180 [25] = assay: Antitumor activity against mouse Sarcoma 180 cells allografted in Swiss mouse assessed as survival time at 6 mg/kg, ip three doses were given at 24 hrs interval starting 24 hrs after allograft injection relative to control; assay type: functional; settings: route intraperitoneal; summary of the method: as §3
# Sarcoma-180 [26] = assay: Antitumor activity against mouse Sarcoma 180 cells allografted in Swiss mouse assessed as survival at 6 mg/kg, ip three doses were given at 24 hrs interval starting 24 hrs after allograft injection measured after 5 days; assay type: functional, organism-based; design: dose 6 mg/kg; summary of the method: as §4
# Sarcoma-180 [27] = assay: Antitumor activity against mouse Sarcoma 180 cells allografted in Swiss mouse at 6 mg/kg, ip three doses were given at 24 hrs interval starting 24 hrs after allograft injection relative to control; assay type: functional; settings: route intraperitoneal; summary of the method: as §1
# Sarcoma-180 [28] = assay: Antitumor activity against mouse Sarcoma 180 cells allografted in Swiss mouse assessed as weight gain at 6 mg/kg, ip three doses were given at 24 hrs interval starting 24 hrs after allograft injection measured after 3 days relative to control; assay type: functional; settings: route intraperitoneal; summary of the method: as §2
# Sarcoma-180 [29] = assay: Antitumor activity against mouse Sarcoma 180 cells allografted in Swiss mouse assessed as cure at 20 mg/kg, ip three doses were given at 24 hrs interval starting 24 hrs after allograft injection measured after 60 days; assay type: functional, organism-based; design: dose 20 mg/kg; summary of the method: as §5
# Sarcoma-180 [30] = assay: Antitumor activity against mouse Sarcoma 180 cells allografted in Swiss mouse assessed as weight gain at 20 mg/kg, ip three doses were given at 24 hrs interval starting 24 hrs after allograft injection measured after 3 days relative to control; assay type: functional; settings: route intraperitoneal; summary of the method: as §2
# Sarcoma-180 [31] = assay: Antitumor activity against mouse Sarcoma 180 cells allografted in Swiss mouse assessed as survival time at 20 mg/kg, ip three doses were given at 24 hrs interval starting 24 hrs after allograft injection relative to control; assay type: functional; settings: route intraperitoneal; summary of the method: as §3
# Sarcoma-180 [32] = assay: Antitumor activity against mouse Sarcoma 180 cells allografted in Swiss mouse assessed as survival at 20 mg/kg, ip three doses were given at 24 hrs interval starting 24 hrs after allograft injection measured after 5 days; assay type: functional, organism-based; design: dose 20 mg/kg; summary of the method: as §4
# Sarcoma-180 [33] = assay: Antitumor activity against mouse Sarcoma 180 cells allografted in Swiss mouse at 20 mg/kg, ip three doses were given at 24 hrs interval starting 24 hrs after allograft injection relative to control; assay type: functional; settings: route intraperitoneal; summary of the method: as §1
smiles,measurement,setting,value
COC1=C/C(=N\c2ccc(N(C)C)cc2)C=CC1=O,T/C,Sarcoma-180 [1],181%
same,Activity,Sarcoma-180 [2],1.9%
same,Redox potential,[3],0.561 V
same,Survival,Sarcoma-180 [4],19.3 days
same,Activity,Sarcoma-180 [5],Active
same,Activity,Sarcoma-180 [6],inactive
same,LD50 at 120 h,[7],25 mg/kg
O=C1C=CC(=NO)C=C1,Survival,Sarcoma-180 [8],17.8 days
same,Redox potential,[3],0.544 V
same,Activity,Sarcoma-180 [9],-5.2%
same,Activity,Sarcoma-180 [10],inactive
same,T/C,Sarcoma-180 [11],135%
same,Activity,Sarcoma-180 [12],Active
same,LD50 at 120 h,[7],260 mg/kg
O=C1C=C/C(=N/O)C=C1Cl,Activity,Sarcoma-180 [13],13.4%
same,Redox potential,[3],0.516 V
same,Survival,Sarcoma-180 [14],12.2 days
same,Activity,Sarcoma-180 [15],inactive
same,Activity,Sarcoma-180 [16],Active
same,half-life,[17],13.1 days
same,T/C,Sarcoma-180 [18],130%
same,LD50 at 120 h,[7],240 mg/kg
COC1=C/C(=N\O)C=CC1=O,T/C,Sarcoma-180 [19],173%
same,Redox potential,[3],0.521 V
same,Survival,Sarcoma-180 [20],18.5 days
same,Activity,Sarcoma-180 [21],Active
same,Activity,Sarcoma-180 [22],1.9%
same,half-life,[17],12.4 days
same,Activity,Sarcoma-180 [23],inactive
same,LD50 at 120 h,[7],120 mg/kg
O=C1C=C/C(=N/O)C(Br)=C1,Survival,Sarcoma-180 [8],18.2 days
same,Redox potential,[3],0.532 V
same,Activity,Sarcoma-180 [9],6.4%
same,Activity,Sarcoma-180 [10],inactive
same,T/C,Sarcoma-180 [11],158%
same,Activity,Sarcoma-180 [12],Active
same,LD50 at 120 h,[7],1090 mg/kg
CC1=C/C(=N\c2ccc(N(C)C)cc2)C=CC1=O,Redox potential,[3],0.604 V
same,Activity,Sarcoma-180 [24],inactive
same,Survival,Sarcoma-180 [25],18 days
same,Activity,Sarcoma-180 [26],Active
same,T/C,Sarcoma-180 [27],127%
same,half-life,[17],83.8 days
same,LD50 at 120 h,[7],27 mg/kg
same,Activity,Sarcoma-180 [28],-0.6%
CC(=O)Oc1ccc(N=C2C=CC(=O)C=C2)cc1,Activity,Sarcoma-180 [29],inactive
same,Activity,Sarcoma-180 [30],-1.5%
same,Redox potential,[3],0.633 V
same,Survival,Sarcoma-180 [31],19.2 days
same,Activity,Sarcoma-180 [32],Active
same,T/C,Sarcoma-180 [33],130%
same,LD50 at 120 h,[7],90 mg/kg
